From ChEMBL document CHEMBL5126577, “Discovery of honokiol thioethers containing 1,3,4-oxadiazole moieties as potential α-glucosidase and SARS-CoV-2 entry inhibitors” (Bioorg Med Chem, 2022)

Assays:
[1] = Inhibition of alpha-glucosidase (unknown origin) using PNPG as substrate at 5 to 45 uM preincubated for 15 mins followed by substrate addition and measured after 10 mins by microplate reader analysis; settings: Homo sapiens; dose 5-45 µM, time 25.0 min
Summary of the method: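 Compounds in DMSO/PBS dilution series were incubated with α-glucosidase (1.0 U/mL in PBS) for 15 min at 37 °C. 1 mM PNPG was added and incubated 10 min, then OD was read at 405 nm. Inhibition % was corrected with PBS-only and enzyme-free blanks. IC50 was calculated, with experiments run in triplicate.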

[2] = Cytotoxicity against human HEK-293T cells overexpressing ACE2 assessed as maximal non-toxic dose incubated for 4 hrs; assay type: toxicity, cell-based
L02 = test: Cytotoxicity against human L02 cells assessed as reduction on cell viability at 3.125 to 100 uM by MTT assay; assay type: toxicity, cell-based; settings: l02, 100 µM, dose 3.125-100 µM
[3] = Cytotoxicity against human L02 cells assessed as cell survival rate at 100 uM by MTT assay; assay type: toxicity, cell-based; settings: read-out: Survival
Spike glycoprotein = Spike glycoprotein (Severe acute respiratory syndrome coronavirus 2, UniProt P0DTC2); test: Binding affinity to SARS-CoV-2 spike protein receptor-binding domain assessed as equilibrium dissociation constant by biolayer interferometry assay
Summary of the method: (§1)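 BLI on Ni-NTA biosensors loaded with His-tagged recombinant SARS-CoV-2 spike RBD or human ACE2. Compounds (10 mM DMSO stock) were diluted serially in PBS. Each cycle: PBS equilibration 10 min, baseline 120 s, association 120 s, dissociation in PBS 120 s, all at 30 °C. Curves were double-referenced to blank sensors and PBS, and KD came from a 1:1 binding fit.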

[4] = biological target: Angiotensin-converting enzyme 2 (Homo sapiens, UniProt Q9BYF1); test: Binding affinity to human ACE2 assessed as equilibrium dissociation constant by biolayer interferometry assay; summary of the method: as §1
Sequence of Angiotensin-converting enzyme 2 (Q9BYF1 whole entry): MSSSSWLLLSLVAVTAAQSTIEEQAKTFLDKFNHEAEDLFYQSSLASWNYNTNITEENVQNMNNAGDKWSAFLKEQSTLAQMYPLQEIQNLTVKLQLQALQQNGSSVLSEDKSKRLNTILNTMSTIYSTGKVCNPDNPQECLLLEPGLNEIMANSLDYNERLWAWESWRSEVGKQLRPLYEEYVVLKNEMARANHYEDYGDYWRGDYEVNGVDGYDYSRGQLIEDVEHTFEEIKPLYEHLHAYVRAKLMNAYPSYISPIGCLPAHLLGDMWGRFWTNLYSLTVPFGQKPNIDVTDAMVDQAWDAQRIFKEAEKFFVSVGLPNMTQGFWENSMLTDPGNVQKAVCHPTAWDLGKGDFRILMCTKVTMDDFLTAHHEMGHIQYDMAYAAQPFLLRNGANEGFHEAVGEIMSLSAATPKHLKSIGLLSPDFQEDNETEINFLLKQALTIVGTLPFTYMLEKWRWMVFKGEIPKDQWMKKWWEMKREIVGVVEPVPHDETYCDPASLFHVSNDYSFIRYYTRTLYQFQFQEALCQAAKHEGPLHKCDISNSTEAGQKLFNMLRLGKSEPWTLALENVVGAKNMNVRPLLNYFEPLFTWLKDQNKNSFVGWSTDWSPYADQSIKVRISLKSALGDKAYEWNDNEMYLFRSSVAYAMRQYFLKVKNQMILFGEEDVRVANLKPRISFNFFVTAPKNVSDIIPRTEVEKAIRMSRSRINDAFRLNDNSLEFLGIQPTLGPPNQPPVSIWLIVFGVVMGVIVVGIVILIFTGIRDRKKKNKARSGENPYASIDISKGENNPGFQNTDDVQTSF

| Structure (SMILES) | inhibition [1] | MNTC at 4 h [2] | also measured |
| --- | --- | --- | --- |
| C=CCc1cc(-c2cc(CC=C)c3oc(SCc4nnc(-c5cccc(C)c5)o4)nc3c2)c2oc(SCc3nnc(-c4cccc(C)c4)o3)nc2c1 | 95.2% | > 100 µM | Activity (L02): Non-Toxic; viability at 100 µM [3]: 80% |
| C=CCc1cc(-c2cc(CC=C)c3oc(SCc4nnc(-c5ccccc5OC)o4)nc3c2)c2oc(SCc3nnc(-c4ccccc4OC)o3)nc2c1 | 25.2% | > 100 µM |  |
| C=CCc1cc(CSc2nnc(-c3ccc(C)cc3)o2)c(O)c(-c2ccc(O)c(CC=C)c2)c1 | 6.7% |  |  |
| C=CCc1cc(-c2cc(CC=C)c3oc(SCc4nnc(-c5ccc(C)cc5)o4)nc3c2)c2oc(SCc3nnc(-c4ccc(C)cc4)o3)nc2c1 | 13.5% | > 100 µM |  |
| C=CCc1cc(-c2cc(CC=C)c3oc(SCc4nnc(-c5ccc(F)cc5)o4)nc3c2)c2oc(SCc3nnc(-c4ccc(F)cc4)o3)nc2c1 | 8.4% | > 100 µM |  |
| C=CCc1cc(CSc2nnc(-c3ccc(Br)cc3)o2)c(O)c(-c2ccc(O)c(CC=C)c2)c1 | 3.7% |  |  |
| C=CCc1cc(-c2cc(CC=C)c3oc(SCc4nnc(-c5ccc(Cl)cc5)o4)nc3c2)c2oc(SCc3nnc(-c4ccc(Cl)cc4)o3)nc2c1 | 57.9% | > 100 µM |  |
| C=CCc1cc(-c2cc(CC=C)c3oc(SCc4nnc(-c5ccc(Br)cc5)o4)nc3c2)c2oc(SCc3nnc(-c4ccc(Br)cc4)o3)nc2c1 | 22.4% | > 100 µM |  |
| C=CCc1cc(-c2cc(CC=C)c3oc(SCc4nnc(-c5ccccc5Br)o4)nc3c2)c2oc(SCc3nnc(-c4ccccc4Br)o3)nc2c1 | 91.5% | > 100 µM |  |
| C=CCc1cc(-c2cc(CC=C)c3oc(SCc4nnc(-c5cccc(F)c5)o4)nc3c2)c2oc(SCc3nnc(-c4cccc(F)c4)o3)nc2c1 | 14.6% | > 100 µM |  |
| C=CCc1cc(-c2cc(CC=C)c3oc(SCc4nnc(-c5ccc(OC)cc5)o4)nc3c2)c2oc(SCc3nnc(-c4ccc(OC)cc4)o3)nc2c1 | 9.9% | > 100 µM |  |
| C=CCc1cc(-c2cc(CC=C)c3oc(SCc4nnc(-c5cccc(Br)c5)o4)nc3c2)c2oc(SCc3nnc(-c4cccc(Br)c4)o3)nc2c1 | 12.4% | > 100 µM |  |
| C=CCc1cc(-c2cc(CC=C)c3oc(SCc4nnc(-c5ccccc5F)o4)nc3c2)c2oc(SCc3nnc(-c4ccccc4F)o3)nc2c1 | 33.9% | > 100 µM |  |
| C=CCc1cc(CSc2nnc(-c3ccccc3F)o2)c(O)c(-c2ccc(O)c(CC=C)c2)c1 |  | > 100 µM |  |
| C=CCc1cc(-c2cc(CC=C)c3oc(SCc4nnc(-c5cccc(Cl)c5)o4)nc3c2)c2oc(SCc3nnc(-c4cccc(Cl)c4)o3)nc2c1 | 10.4% | > 100 µM |  |
| C=CCc1ccc(O)c(-c2ccc(O)c(CC=C)c2)c1 [HONOKIOL] | 17.1% | 50 µM | Kd (Spike glycoprotein): 25 µM |
| C=CCc1cc(CSc2nnc(-c3cccc(C)c3)o2)c(O)c(-c2ccc(O)c(CC=C)c2)c1 | 78.2% |  |  |
| C=CCc1cc(CSc2nnc(-c3cccnc3)o2)c(O)c(-c2ccc(O)c(CC=C)c2)c1 | 33.2% | > 100 µM | Kd (Spike glycoprotein): 7.29 µM; Kd [4]: 16 µM; Activity (L02): Non-Toxic; viability at 100 µM [3]: 80% |
| C=CCc1cc(-c2cc(CC=C)c3oc(SCc4nnc(-c5ccccc5Cl)o4)nc3c2)c2oc(SCc3nnc(-c4ccccc4Cl)o3)nc2c1 | 19.4% | > 100 µM |  |
| C=CCc1cc(-c2cc(CC=C)c3oc(SCc4nnc(-c5ccccc5C)o4)nc3c2)c2oc(SCc3nnc(-c4ccccc4C)o3)nc2c1 |  | > 100 µM |  |
| C=CCc1cc(CSc2nnc(-c3ccccc3Cl)o2)c(O)c(-c2ccc(O)c(CC=C)c2)c1 | 64.5% | > 100 µM |  |
| C=CCc1cc(CSc2nnc(-c3cccc(F)c3)o2)c(O)c(-c2ccc(O)c(CC=C)c2)c1 | 53.5% |  |  |
| C=CCc1cc(CSc2nnc(-c3ccccc3C)o2)c(O)c(-c2ccc(O)c(CC=C)c2)c1 | 64.5% | > 100 µM |  |
| C=CCc1cc(-c2cc(CC=C)c3oc(SCc4nnc(-c5ccccc5)o4)nc3c2)c2oc(SCc3nnc(-c4ccccc4)o3)nc2c1 | 6.3% | > 100 µM |  |
| C=CCc1cc(CSc2nnc(-c3cccc(OC)c3)o2)c(O)c(-c2ccc(O)c(CC=C)c2)c1 | 81.8% |  |  |
| C=CCc1cc(CSc2nnc(-c3ccc([N+](=O)[O-])cc3)o2)c(O)c(-c2ccc(O)c(CC=C)c2)c1 | 79.5% |  |  |
| C=CCc1cc(CSc2nnc(-c3ccccc3)o2)c(O)c(-c2ccc(O)c(CC=C)c2)c1 | 69.8% | > 100 µM | Kd (Spike glycoprotein): 6.94 µM; Kd [4]: 14 µM; Activity (L02): Non-Toxic; viability at 100 µM [3]: 80% |
| C=CCc1cc(CSc2nnc(-c3ccc(Cl)cc3)o2)c(O)c(-c2ccc(O)c(CC=C)c2)c1 | 7.1% |  |  |
| C=CCc1cc(-c2cc(CC=C)c3oc(SCc4nnc(-c5cccc(OC)c5)o4)nc3c2)c2oc(SCc3nnc(-c4cccc(OC)c4)o3)nc2c1 | 95.5% | > 100 µM |  |
